Published values from different studies.
Lines come from different studies, so protocols differ.
Cell line: HT-29

Compound	effect on	method	time	IC50
O=C(O)c1cc(O)c(O)c(O)c1	cell growth or viability	MTT		16.3 µM
CN1C(=O)/C(=N\NC(=O)c2cc3ccccc3[nH]2)c2cc(Cl)ccc21	cell growth or viability			5.67 µM
CCN(CC)CCNC(=O)c1c(C)[nH]c(/C=C2\C(=O)Nc3ccc(F)cc32)c1C	cell growth or viability			10.1 µM
CC(=O)O[C@H]1C(=O)[C@@]2(C)[C@H]([C@H](OC(=O)c3ccccc3)[C@]3(O)C[C@H](OC(=O)[C@H](O)[C@@H](NC(=O)c4ccccc4)c4ccccc4)C(C)=C1C3(C)C)[C@]1(OC(C)=O)CO[C@@H]1C[C@@H]2O	cell growth or viability	fluorescence	72 h	0.0035 µM
CCCCCCCCCCCC(=O)Oc1c(C)c(O)c(C(=O)/C=C/c2ccccc2)c(OC)c1C	cell growth or viability	SRB	72 h	> 50 µM
NCCCC[C@@H](N)C(=O)Nc1ccc(-n2nc(C(F)(F)F)cc2-c2ccc3c(ccc4ccccc43)c2)cc1	cell growth or viability	MTT	24 h	3.2 µg/mL
C#C[C@@]1(O)[C@@H](COP(=O)(O)OC[C@H]2O[C@@H](n3cc(F)c(=O)[nH]c3=O)C[C@@H]2O)O[C@@H](n2ccc(N)nc2=O)[C@@H]1O	cell growth or viability	SRB	72 h	0.0054 µM
CC(=O)c1cccc(/N=N/c2cc(/C=C/C(=O)O)ccc2O)c1	cell growth or viability	MTT		> 50 µM
COc1ccc(-c2cc3nccn3c(Nc3ncccc3C(N)=O)n2)cc1OC	IL-8 release		24 h	> 2.56 µM
CC(=O)c1ccc(/N=N/c2cc(/C=C/C(=O)O)ccc2O)cc1	cell growth or viability	MTT		> 50 µM
COc1ccc2c(c1)/C(=N/NC(=O)c1cc3ccccc3[nH]1)C(=O)N2	cell growth or viability			> 30 µM
COc1ccc(C(=O)O[C@@H]2CN3Cc4c(cc5c(c4OC)OCO5)[C@@]24C=C[C@H](OC)C[C@@H]34)cc1OC	cell growth or viability	WST-1		> 10 µM
NCC(=O)Nc1ccc(-n2nc(C(F)(F)F)cc2-c2ccc3c(c2)Nc2ccccc2S3)cc1	cell growth or viability	MTT	24 h	6.2 µg/mL
Cc1occc(=O)c1[O-].[Cl-].[W+4].c1cc[cH-]c1.c1cc[cH-]c1	cell growth or viability	MTT		540 µM
CN1C(=O)/C(=N\NC(=O)c2cc3ccccc3[nH]2)c2ccccc21	cell growth or viability			12.9 µM
Cc1ccc(-n2nc(C(C)(C)C)cc2NC(=O)Nc2ccc(OCCN3CCOCC3)c3ccccc23)cc1	IL-8 release		24 h	> 1.9 µM
O=C1Nc2ccc(Br)cc2/C1=N/NC(=O)c1cc2ccccc2[nH]1	cell growth or viability			21.9 µM
CC[C@]1(O)C[C@H]2CN(CCc3c([nH]c4ccccc34)[C@@](C(=O)OC)(c3cc4c(cc3OC)N(C=O)[C@H]3[C@@](O)(C(=O)OC)[C@H](OC(C)=O)[C@]5(CC)C=CCN6CC[C@]43[C@@H]65)C2)C1	cell growth or viability	fluorescence	72 h	0.0004 µM
O=C(O)C[C@H](O)C[C@H](O)/C=C/c1c(C2CC2)nc2ccccc2c1-c1ccc(F)cc1	cell growth or viability	SRB	72 h	0.09 µg/mL
C#Cc1cccc(Nc2ncnc3cc(OCCOC)c(OCCOC)cc23)c1	cell growth or viability	MTT		0.07 µM
CC(C)C[C@H](NC(=O)[C@H](Cc1ccccc1)NC(=O)c1cnccn1)B(O)O	cell growth or viability	ATP luminescence		0.0098 µM
CCOc1cc(OCC)cc(C(=O)O[C@@H]2CN3Cc4c(cc5c(c4OC)OCO5)[C@@]24C=C[C@H](OC)C[C@@H]34)c1	cell growth or viability	WST-1		> 10 µM
C1CCCC1.C1CCCC1.[Cl][W][Cl]	cell growth or viability	MTT		10000 µM
O=C(N/N=C1\C(=O)N(c2ccccc2)c2ccccc21)c1cc2ccccc2[nH]1	cell growth or viability			6.34 µM
COc1c(C)c(OC)c2c(c1C)OC(c1ccccc1)CC2=O (stereo not drawn)	cell growth or viability	SRB	72 h	> 50 µM
CC(C)n1c(/C=C/C(O)CC(O)CC(=O)O)c(-c2ccc(F)cc2)c2ccccc21 (stereo not drawn)	cell growth or viability	SRB	72 h	1.67 µg/mL
O=C1Nc2ccc(F)cc2/C1=N/NC(=O)c1cc2ccccc2[nH]1	cell growth or viability			> 30 µM
